The target in series [1] is Fibroblast growth factor receptor 1 (Homo sapiens) (UniProt P11362). Nature of the series: Inhibition of FGFR1 phosphorylation in human […] cells at 3 to 6 uM incubated for 48 hrs in presence of bFGF by immunoblotting analysis. The series is classed as cell-based. The settings on record: MDA-MB-231, dose 3-6 µM. The method, boiled down: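 MDA-MB-231 cells treated 48 h with or without bFGF, lysed in RIPA buffer with protease and phosphatase inhibitors. Equal protein loads were run on SDS-PAGE and transferred to PVDF. Blots were probed with anti-pFGFR1 (1:1000), using β-tubulin (1:2000) as loading control. Bands were detected by HRP chemiluminescence and quantified by densitometry; n = 3.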

The test system of series [2] is MDA-MB-231. Nature of the series: Induction of apoptosis in human MDA-MB-231 cells assessed as fold increase in apoptotic index at 5 uM relative to control. In kind it is functional.
In series [3] the test system is MDA-MB-231. The series is described as follows: Cytotoxicity against human MDA-MB-231 cells assessed as reduction in cell viability incubated for 48 hrs by MTT assay. In kind it is functional, cell-based. The settings on record: MDA-MB-231, 48 h. The method, boiled down:
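MTT assay in MDA-MB-231 cells grown in DMEM with 10% heat-inactivated FBS at 37 °C and 5% CO2. Cells were seeded at 8000 per well, left 24 h, then exposed for 48 h to 0–25 μM in DMEM with 2% FBS (final DMSO 0.1%). MTT (0.5 mg/mL) was added for 2 h, formazan was dissolved in DMSO and read at 570 nm. Runs were in triplicate and IC50 was derived from the curves.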

The nature of series [4]: Metabolic stability in Sprague-Dawley rat liver microsomes assessed as parent compound remaining in presence of NADPH measured up to 60 mins by LC-MS/MS analysis. The series is classed as ADME, Microsome. To be noted: 1 h. The method, boiled down:
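Pooled male Sprague-Dawley rat liver microsomes (6.2% mixture in potassium phosphate buffer) were used with an NADPH regenerating system. Compound, diluted to 5 μM before mixing, was prewarmed 10 min at 37 °C, then incubated with microsomes at 37 °C with shaking. Samples taken at 0, 5, 15, 30 and 60 min were quenched in ice-cold acetonitrile and centrifuged. Analysis was by LC-MS/MS, giving % remaining versus T0 from peak area ratios. Three independent experiments in triplicate.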
On the technique in general: Liver microsomes are vesicles of endoplasmic reticulum, rich in cytochrome P450 enzymes.

Series [5] concerns MDA-MB-231. Nature of the series: Effect on cell cycle in human MDA-MB-231 cells at 0 to 5 uM. In kind it is functional, cell-based. To be noted: dose 0-5 µM.
The test system of series [6] is MDA-MB-231. Nature of the series: Induction of apoptosis in human MDA-MB-231 cells at 1 uM incubated for 48 hrs. The series is classed as functional, cell-based.
For series [7], the system named is MDA-MB-231. The series is described as follows: Induction of apoptosis in human MDA-MB-231 cells assessed as caspase-3 cleavage. In kind it is functional, cell-based. The method, boiled down: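 MDA-MB-231 cells treated 48 h, lysed on ice in RIPA buffer with protease and phosphatase inhibitors, then centrifuged. Equal protein loads were run on SDS-PAGE and transferred to PVDF. Blots were probed for cleaved caspase-3 and total caspase-3 (1:1000), with β-tubulin (1:2000) as loading control. Detection used HRP chemiluminescence with goat anti-rabbit secondary, and bands were quantified by densitometry.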

For series [8], the system named is MDA-MB-231. Nature of the series: Induction of apoptosis in human MDA-MB-231 cells incubated for 48 hrs. In kind it is functional, cell-based.
The target of another series is Histamine H1 receptor (Homo sapiens, UniProt P35367). The series is described as follows: Inhibition of H1R (unknown origin).
The target in series [9] is Sodium-dependent dopamine transporter (Homo sapiens, UniProt Q01959). The series is described as follows: Inhibition of DAT (unknown origin).
The target of another series is D(1A) dopamine receptor (Homo sapiens, UniProt P21728). The series is described as follows: Binding affinity to dopamine D1 receptor (unknown origin) at 10 uM. The method, boiled down: (§1)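 Primary radioligand-binding screen by the NIMH Psychoactive Drug Screening Program. Each compound was tested at a final concentration of 10 μM in triplicate or quadruplicate, and % inhibition was recorded. Data are mean ± SEM of four independent experiments. Compounds reaching at least 50% antagonist activity went on to secondary dose-response assays.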

The target in a further series is D(2) dopamine receptor (Homo sapiens, UniProt P14416). Nature of the series: Binding affinity to dopamine D2 receptor (unknown origin) at 10 uM. The gist of the method:
as §1

The target of a further series is T1, D(4) dopamine receptor (Homo sapiens, UniProt P21917).
T1 sequence (P21917 whole entry): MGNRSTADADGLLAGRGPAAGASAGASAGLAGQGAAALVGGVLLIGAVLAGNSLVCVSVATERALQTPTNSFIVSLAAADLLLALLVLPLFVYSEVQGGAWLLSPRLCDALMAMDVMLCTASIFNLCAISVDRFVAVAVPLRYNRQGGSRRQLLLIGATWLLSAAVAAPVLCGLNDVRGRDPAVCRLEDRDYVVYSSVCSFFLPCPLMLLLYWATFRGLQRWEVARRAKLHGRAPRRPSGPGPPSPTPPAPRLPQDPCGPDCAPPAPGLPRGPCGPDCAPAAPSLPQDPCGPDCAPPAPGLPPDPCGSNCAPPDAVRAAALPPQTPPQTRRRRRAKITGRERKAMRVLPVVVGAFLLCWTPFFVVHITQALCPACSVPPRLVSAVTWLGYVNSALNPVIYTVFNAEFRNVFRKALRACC
Nature of the series: Binding affinity to dopamine D4 receptor (unknown origin) at 10 uM. The gist of the method:
as §1

Series [10] in a line: Drug uptake in C57 mouse brain at 10 mg/kg, ip measured after 1 hrs by LC-MS/MS analysis. The series is classed as ADME, organism-based. The settings on record: in vivo. The gist of the method: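 Eight-week-old male and female C57 mice (~20 g) received a single 10 mg/kg i.p. dose in ethanol 2.5%, DMSO 2.5%, Tween 80 5%, PEG 400 25% and PBS 65%. Brains were taken after cardiac perfusion at 0–48 h. Tissue was homogenized in PBS (1:3 w/v), extracted with acetonitrile containing internal standard, and quantified by LC-MS/MS against matrix-matched calibration curves. n = 2–4.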

The next series deals with D(3) dopamine receptor (Homo sapiens, UniProt P35462). Nature of the series: Binding affinity to dopamine D3 receptor (unknown origin) at 10 uM. The series is classed as ADME. The gist of the method:
as §1

In series [11] the target is DAT (sodium-dependent dopamine transporter) (Homo sapiens, UniProt Q01959). The series is described as follows: Inhibition of DAT (unknown origin) at 10 uM relative to control. The method, boiled down:
as §1

For another series, the target named is D(1B) dopamine receptor (Homo sapiens, UniProt P21918). Nature of the series: Binding affinity to dopamine D5 receptor (unknown origin) at 10 uM. The gist of the method: as §1

pIC50, pKi: −log10 of the molar value. The source made the active and inactive calls. The rule behind the calls is not given here.

D(3) dopamine receptor, sequence (P35462 whole entry): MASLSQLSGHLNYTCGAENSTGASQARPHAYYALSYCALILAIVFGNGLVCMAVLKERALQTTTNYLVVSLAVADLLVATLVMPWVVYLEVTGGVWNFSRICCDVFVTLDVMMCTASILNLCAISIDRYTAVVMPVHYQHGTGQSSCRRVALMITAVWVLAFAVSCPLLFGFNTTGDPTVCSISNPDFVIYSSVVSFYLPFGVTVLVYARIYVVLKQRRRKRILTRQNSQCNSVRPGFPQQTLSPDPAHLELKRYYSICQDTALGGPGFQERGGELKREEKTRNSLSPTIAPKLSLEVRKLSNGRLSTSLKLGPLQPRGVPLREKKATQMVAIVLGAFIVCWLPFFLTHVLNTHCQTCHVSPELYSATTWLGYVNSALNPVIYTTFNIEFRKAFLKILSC
D(2) dopamine receptor, sequence (P14416 whole entry): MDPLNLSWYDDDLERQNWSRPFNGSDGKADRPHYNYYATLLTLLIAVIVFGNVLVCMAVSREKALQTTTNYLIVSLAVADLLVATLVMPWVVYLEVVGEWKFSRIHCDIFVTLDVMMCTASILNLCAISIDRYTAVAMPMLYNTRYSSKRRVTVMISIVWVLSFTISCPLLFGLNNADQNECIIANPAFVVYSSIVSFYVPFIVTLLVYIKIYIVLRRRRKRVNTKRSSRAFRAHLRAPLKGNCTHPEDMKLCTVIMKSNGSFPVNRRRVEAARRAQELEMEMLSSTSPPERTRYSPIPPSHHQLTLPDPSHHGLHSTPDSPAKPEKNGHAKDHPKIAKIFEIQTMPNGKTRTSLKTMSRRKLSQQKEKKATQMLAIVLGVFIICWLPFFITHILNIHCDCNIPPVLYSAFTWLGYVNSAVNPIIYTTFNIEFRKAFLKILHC
Histamine H1 receptor, sequence (P35367 whole entry): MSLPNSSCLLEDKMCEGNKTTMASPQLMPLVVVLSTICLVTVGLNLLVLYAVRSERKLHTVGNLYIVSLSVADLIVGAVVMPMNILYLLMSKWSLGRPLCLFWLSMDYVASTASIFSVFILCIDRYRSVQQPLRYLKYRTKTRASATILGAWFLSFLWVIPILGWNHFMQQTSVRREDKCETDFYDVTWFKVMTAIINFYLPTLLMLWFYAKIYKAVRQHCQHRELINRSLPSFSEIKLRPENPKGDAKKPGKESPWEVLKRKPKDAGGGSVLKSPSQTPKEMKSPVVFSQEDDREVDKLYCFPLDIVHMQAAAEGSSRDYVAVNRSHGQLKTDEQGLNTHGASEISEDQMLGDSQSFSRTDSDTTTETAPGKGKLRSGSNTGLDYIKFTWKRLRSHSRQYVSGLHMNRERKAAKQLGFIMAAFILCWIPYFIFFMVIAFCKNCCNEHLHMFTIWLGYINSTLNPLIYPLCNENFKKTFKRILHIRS
DAT (sodium-dependent dopamine transporter), sequence (Q01959 whole entry): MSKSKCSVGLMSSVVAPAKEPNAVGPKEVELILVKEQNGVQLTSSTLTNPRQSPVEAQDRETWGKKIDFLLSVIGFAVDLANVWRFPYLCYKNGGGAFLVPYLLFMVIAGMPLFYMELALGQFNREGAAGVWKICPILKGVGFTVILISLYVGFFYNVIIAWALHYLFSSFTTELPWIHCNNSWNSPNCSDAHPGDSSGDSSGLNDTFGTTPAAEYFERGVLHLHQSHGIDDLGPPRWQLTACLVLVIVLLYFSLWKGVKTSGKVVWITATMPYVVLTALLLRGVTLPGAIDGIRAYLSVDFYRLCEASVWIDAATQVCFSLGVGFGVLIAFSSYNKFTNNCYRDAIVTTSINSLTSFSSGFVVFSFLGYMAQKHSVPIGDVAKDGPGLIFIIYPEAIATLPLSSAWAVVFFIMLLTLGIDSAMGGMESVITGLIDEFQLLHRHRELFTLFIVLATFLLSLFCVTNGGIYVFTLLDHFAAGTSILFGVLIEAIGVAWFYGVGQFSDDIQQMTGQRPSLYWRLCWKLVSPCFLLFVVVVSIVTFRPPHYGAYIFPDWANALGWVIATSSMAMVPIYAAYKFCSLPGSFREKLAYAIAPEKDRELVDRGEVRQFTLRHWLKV
Sodium-dependent dopamine transporter, sequence (Q01959 whole entry): as above
D(1B) dopamine receptor, sequence (P21918 whole entry): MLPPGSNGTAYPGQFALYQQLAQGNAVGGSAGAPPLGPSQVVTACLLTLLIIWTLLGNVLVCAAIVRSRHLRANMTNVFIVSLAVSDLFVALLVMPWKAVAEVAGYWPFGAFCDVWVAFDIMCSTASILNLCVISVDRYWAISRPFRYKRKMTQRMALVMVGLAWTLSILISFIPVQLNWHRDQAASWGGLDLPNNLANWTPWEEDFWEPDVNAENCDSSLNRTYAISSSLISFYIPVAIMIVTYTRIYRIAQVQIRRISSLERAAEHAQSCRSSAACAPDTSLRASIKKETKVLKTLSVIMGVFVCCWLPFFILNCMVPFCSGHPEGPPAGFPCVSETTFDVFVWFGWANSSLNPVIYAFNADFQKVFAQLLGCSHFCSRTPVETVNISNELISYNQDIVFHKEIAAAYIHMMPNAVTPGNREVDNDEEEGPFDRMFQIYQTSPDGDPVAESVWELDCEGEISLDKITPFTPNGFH
D(1A) dopamine receptor, sequence (P21728 whole entry): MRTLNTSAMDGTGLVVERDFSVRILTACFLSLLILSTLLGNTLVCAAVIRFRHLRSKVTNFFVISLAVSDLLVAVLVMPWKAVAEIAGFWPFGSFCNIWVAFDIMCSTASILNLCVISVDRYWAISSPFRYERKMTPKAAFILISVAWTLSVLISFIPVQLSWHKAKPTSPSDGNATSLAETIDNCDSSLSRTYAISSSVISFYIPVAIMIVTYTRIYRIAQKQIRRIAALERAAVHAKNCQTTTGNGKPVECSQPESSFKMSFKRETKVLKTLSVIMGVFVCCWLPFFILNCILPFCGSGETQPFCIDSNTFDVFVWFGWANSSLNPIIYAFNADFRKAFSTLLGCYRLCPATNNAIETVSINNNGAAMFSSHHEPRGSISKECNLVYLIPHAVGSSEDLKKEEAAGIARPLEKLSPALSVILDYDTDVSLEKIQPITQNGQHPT
Fibroblast growth factor receptor 1 (Homo sapiens), sequence (P11362 22-822 limits assumed): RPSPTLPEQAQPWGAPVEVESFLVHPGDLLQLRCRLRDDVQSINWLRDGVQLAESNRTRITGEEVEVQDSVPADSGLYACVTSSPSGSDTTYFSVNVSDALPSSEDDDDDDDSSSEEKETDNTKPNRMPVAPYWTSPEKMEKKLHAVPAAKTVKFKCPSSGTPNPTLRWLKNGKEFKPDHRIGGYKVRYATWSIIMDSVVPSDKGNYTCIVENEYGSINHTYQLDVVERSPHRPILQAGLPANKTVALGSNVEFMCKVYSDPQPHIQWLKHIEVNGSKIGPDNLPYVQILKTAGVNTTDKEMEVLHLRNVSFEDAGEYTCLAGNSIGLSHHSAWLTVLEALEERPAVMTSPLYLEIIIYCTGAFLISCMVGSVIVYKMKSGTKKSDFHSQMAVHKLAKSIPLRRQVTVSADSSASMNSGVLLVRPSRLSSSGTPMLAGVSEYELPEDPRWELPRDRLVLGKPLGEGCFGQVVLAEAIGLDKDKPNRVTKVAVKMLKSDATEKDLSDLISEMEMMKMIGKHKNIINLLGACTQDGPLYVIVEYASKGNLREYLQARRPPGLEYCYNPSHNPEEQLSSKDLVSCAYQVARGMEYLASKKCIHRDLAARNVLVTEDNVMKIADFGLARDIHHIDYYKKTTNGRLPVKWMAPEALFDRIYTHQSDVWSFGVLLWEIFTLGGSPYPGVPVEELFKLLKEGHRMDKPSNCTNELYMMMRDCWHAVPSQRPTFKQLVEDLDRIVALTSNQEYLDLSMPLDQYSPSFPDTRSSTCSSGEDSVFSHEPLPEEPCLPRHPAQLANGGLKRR

As a reminder, the inhibition is the relative decrease from the control value, in per cent. By pIC50 is commonly meant the negative decadic logarithm of the IC50, by convention in mol/L. For the compound `O=C(NCCCCC(c1ccc(F)cc1)c1ccc(F)cc1)Nc1ccc([N+](=O)[O-])c(C(F)(F)F)c1`, the inhibition entry in series [1] is “Active”. For the same compound, the “fold change (FC)” value in the series on MDA-MB-231 [2] is 10.6. Also, the negative-log IC50 (pIC50) with MDA-MB-231 [3] is 5.34. Also, in [4], the Stabilty result is “Stable”. Also, in the series with MDA-MB-231 [5], the outcome was inactive. Besides, the result in the series on MDA-MB-231 [6] and in the series with MDA-MB-231 [7] was Active. Besides, the Activity result in the series on MDA-MB-231 [8] is “Dose-dependent effect”.

For orientation: pKi means the negative decadic logarithm of the Ki, by convention in mol/L. `O=C(NCCCCC(c1ccc(F)cc1)c1ccc(F)cc1)Nc1ccc(Cl)cc1`: the “inhibition (INH)” value against Histamine H1 receptor is “Active”. Further, the pKi in series [9] is 7.82. In addition, the Activity entry on D(1A) dopamine receptor, at D(2) dopamine receptor, at D(4) dopamine receptor, on D(3) dopamine receptor and at D(1B) dopamine receptor was “Not Active” each time. For the same compound, the pIC50 with MDA-MB-231 [3] was 5.11. In [10], the Drug uptake result is given as “Active”. This compound also came in with an inhibition at 10 µM in series [11] of 82%.

(Values after ChEMBL document CHEMBL4732053, “Design, synthesis and structure-activity relationship study of novel urea compounds as FGFR1 inhibitors to treat metastatic triple-negative breast cancer” (Eur J Med Chem, 2021).)
